ChEMBL document CHEMBL1150763, “Discovery of imidazo[1,5-c]imidazol-3-ones: weakly basic, orally active factor Xa inhibitors” (J Med Chem, 2008)

Columns and labels:
Coagulation factor X = Coagulation factor X (Homo sapiens, UniProt P00742); assay: Inhibition of human factor 10a
Plasma [1] = assay: Anticoagulant potency in human plasma assessed as concentration required to double the time to clot formation by PT assay; assay type: functional
How it was run: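 Human normal plasma mixed with compound dilutions in DMSO (1.5 µL into 48.5 µL), preincubated 4 min at 37 °C, clotting started with thromboplastin and timed on an automatic coagulometer. Prolongation relative to DMSO; concentration doubling clotting time derived by least-squares regression; mean of duplicates.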

Plasma [2] = assay: Anticoagulant potency in mouse plasma assessed as concentration required to double the time to clot formation by PT assay; assay type: functional
Plasma [3] = assay: Anticoagulant activity in mouse plasma assessed as ratio of prothrombin time in drug to untreated control at 30 mg/kg, po; assay type: functional
How it was run: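 Male ICR mice (30-35 g), fasted >12 h, dosed orally at 30 mg/kg as suspension in 0.5% methylcellulose; vehicle controls. Citrated aortic blood drawn 1 h post-dose under pentobarbital anaesthesia, spun 1000g 10 min to platelet-poor plasma. PT on 50 µL plasma preincubated 4 min at 37 °C, started with thromboplastin; clotting time expressed relative to control group (n = 3).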

CYP3A4 = CYP3A4 (Homo sapiens, UniProt P08684); assay: Inhibition of CYP3A4 expressed in human B-lymphoblastoid cells at 10 uM; assay type: ADME, cell-based
Chain of CYP3A4 (P08684 whole entry): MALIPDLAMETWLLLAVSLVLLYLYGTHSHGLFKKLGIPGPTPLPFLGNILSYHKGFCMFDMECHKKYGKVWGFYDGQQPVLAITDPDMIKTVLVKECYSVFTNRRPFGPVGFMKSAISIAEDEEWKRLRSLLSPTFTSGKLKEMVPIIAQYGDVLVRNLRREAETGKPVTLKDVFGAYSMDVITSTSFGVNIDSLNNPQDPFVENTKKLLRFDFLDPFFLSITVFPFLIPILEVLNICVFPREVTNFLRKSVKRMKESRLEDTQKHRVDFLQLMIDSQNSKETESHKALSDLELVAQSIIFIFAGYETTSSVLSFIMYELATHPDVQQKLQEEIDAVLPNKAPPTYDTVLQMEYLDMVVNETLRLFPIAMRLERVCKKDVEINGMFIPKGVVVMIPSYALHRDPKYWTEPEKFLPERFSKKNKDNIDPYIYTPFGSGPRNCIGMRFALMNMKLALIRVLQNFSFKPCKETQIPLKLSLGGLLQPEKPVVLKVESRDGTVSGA
How it was run: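 Recombinant CYP3A4 (10 nM, from CYP3A4-expressing human B-lymphoblastoid cells) incubated with 100 µM testosterone and 10 µM test compound for 30 min at 37 °C; 6β-hydroxytestosterone formation quantified by HPLC-UV.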

[4] = Basicity, pKa by titration method; assay type: physicochemical
physchem = conditions: buffer, pH 7.4

Chain of Coagulation factor X (P00742 41-179 limits assumed): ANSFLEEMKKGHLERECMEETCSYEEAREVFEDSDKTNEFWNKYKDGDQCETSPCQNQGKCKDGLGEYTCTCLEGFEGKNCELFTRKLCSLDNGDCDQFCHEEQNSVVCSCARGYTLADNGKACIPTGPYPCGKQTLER
Chain of Coagulation factor X (P00742 235-488 limits assumed): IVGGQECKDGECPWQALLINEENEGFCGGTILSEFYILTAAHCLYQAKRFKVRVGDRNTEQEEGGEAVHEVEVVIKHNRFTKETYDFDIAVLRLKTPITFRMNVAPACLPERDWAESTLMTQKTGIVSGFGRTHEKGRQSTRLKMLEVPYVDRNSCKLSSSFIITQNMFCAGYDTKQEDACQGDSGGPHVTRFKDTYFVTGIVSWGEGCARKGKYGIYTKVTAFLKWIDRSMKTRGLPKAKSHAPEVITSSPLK

Row | Compound | IC50 (Coagulation factor X) | inhibition at 10 µM (CYP3A4) | pKa [4] | logD (physchem) | Activity (Plasma [1]) | Activity (Plasma [2]) | Ratio (Plasma [3])
1 | Cc1nccn1CCN1CCN(C(=O)CCS(=O)(=O)c2ccc3cc(Cl)ccc3c2)CC1 | 0.054 µM | 53% |  |  | 0.99 µM | 2.1 µM | 1.1
2 | O=C(CCS(=O)(=O)c1ccc2cc(Cl)ccc2c1)N1CCN(c2cccc3nc(CO)cn23)CC1 | 0.0097 µM |  |  |  |  |  | 
3 | Cc1ncc(C2CCN(C(=O)CCS(=O)(=O)c3ccc4cc(Cl)ccc4c3)CC2)[nH]1 | 0.12 µM |  | 7.9 | 2 | 2.5 µM |  | 
4 | O=C(CCS(=O)(=O)c1ccc2cc(Cl)ccc2c1)N1CCC(c2cnc3ccccn23)CC1 | 0.012 µM |  | 5.9 | 2.5 | 2.2 µM |  | 
5 | CCCc1nccn1C1CCN(C(=O)CCS(=O)(=O)c2ccc3cc(Cl)ccc3c2)CC1 | 0.23 µM |  |  |  | 2 µM |  | 
6 | Cc1nccn1CCCCC1CCN(C(=O)CCS(=O)(=O)c2ccc3cc(Cl)ccc3c2)CC1 | 0.3 µM |  |  |  | >10 µM |  | 
7 | Cn1ccnc1C1CCN(C(=O)CCS(=O)(=O)c2ccc3cc(Cl)ccc3c2)CC1 | 0.056 µM |  |  |  | 2.1 µM |  | 

Second part, led by results:

Row | IC50 (Coagulation factor X) | inhibition at 10 µM (CYP3A4) | pKa [4] | logD (physchem) | Compound | Activity (Plasma [1]) | Activity (Plasma [2]) | Ratio (Plasma [3])
8 | 1.4 µM |  |  |  | O=C(CCS(=O)(=O)c1ccc2cc(Cl)ccc2c1)N1CCC(n2ccnc2)CC1 | 7 µM |  | 
9 | 0.056 µM | 82% | 7.2 | 2 | Cn1cncc1C1CCN(C(=O)CCS(=O)(=O)c2ccc3cc(Cl)ccc3c2)CC1 | 0.49 µM | 2.7 µM | 1.2
10 | 0.037 µM | 38% | 7.9 | 2.2 | Cc1nccn1CCC1CCN(C(=O)CCS(=O)(=O)c2ccc3cc(Cl)ccc3c2)CC1 | 0.91 µM | 1.7 µM | 1.1
11 | 0.46 µM |  |  |  | Cc1nccn1CCCC1CCN(C(=O)CCS(=O)(=O)c2ccc3cc(Cl)ccc3c2)CC1 | >10 µM |  | 
